Results as given in ChEMBL document CHEMBL2176905 (J Med Chem, 2012).
Where a name gives a salt, the structure may show the parent alone. Active and inactive are the calls of the source. The calls are words filed in the database; no cut-off is given here. Residues, ends and D or L forms follow the SMILES beside them. *: point of attachment. PhAc = O=C(Cc1ccccc1)*; Tfa = O=C(C(F)(F)F)*; NHBu = CCCCN*

Tests used:
[1] = molecular target: T1, Prothrombin (Homo sapiens, UniProt P00734); test: Inhibition of thrombin assessed as hydrolysis of H-D-Pro-L-Phe-L-Arg-p-nitroanilide at 100 uM incubated for 2 hrs measured for 20 mins by microplate reader analysis
In short: (§1)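 Counter-screen in 0.1 M HEPES with 0.5 M NaCl, pH 7.25, 96-well format, duplicates. Chymotrypsin, trypsin and porcine pancreatic elastase were commercial; thrombin and plasminogen were purified in-house. Chromogenic substrate hydrolysis followed kinetically at 405 nm on a plate reader. Test compounds up to 100 μM maximum; AEBSF run as irreversible positive control with IC50 determined.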

[2] = Inhibition of chymotrypsin assessed as hydrolysis of N-succinyl-Ala-Ala-Pro-Phe-p-nitroanilide at 100 uM incubated for 2 hrs measured for 20 mins by microplate reader analysis; in short: as §1
[3] = molecular target: T2, Neutrophil elastase (Homo sapiens, UniProt P08246); test: Inhibition of human neutrophil elastase assessed as hydrolysis of N-succinyl-Ala-Ala-Pro-Val-p-nitroanilide incubated for 2 hrs measured for 20 mins by microplate reader analysis
T2 sequence (P08246 whole entry): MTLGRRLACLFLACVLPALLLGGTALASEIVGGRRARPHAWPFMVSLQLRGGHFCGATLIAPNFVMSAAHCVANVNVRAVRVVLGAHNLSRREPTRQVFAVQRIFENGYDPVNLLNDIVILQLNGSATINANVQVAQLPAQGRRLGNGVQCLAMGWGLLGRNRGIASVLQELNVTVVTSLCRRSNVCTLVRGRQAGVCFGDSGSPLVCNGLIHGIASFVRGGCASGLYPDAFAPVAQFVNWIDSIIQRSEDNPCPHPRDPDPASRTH
In short: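 HNE (stock 2.8 μM in pH 5.5 acetate/0.5 M NaCl; final 30 nM) preincubated 2 h at 25 °C with inhibitor (final 0.5−50 μM, 7 concentrations) in 0.1 M HEPES, 0.5 M NaCl, pH 7.25, 5.5% DMSO. Suc-Ala-Ala-Pro-Val-pNA added (final 0.35 mM). Hydrolysis rate read kinetically at 405 nm, 25 °C, 20 min. Duplicates; IC50 derived.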

[4] = molecular target: T3, Plasminogen (Homo sapiens, UniProt P00747); test: Inhibition of plasmin assessed as hydrolysis of H-D-Val-L-Leu-L-Lys-p-nitroanilide at 100 uM incubated for 2 hrs measured for 20 mins by microplate reader analysis; in short: as §1
T3 sequence (P00747 97-580 limits assumed): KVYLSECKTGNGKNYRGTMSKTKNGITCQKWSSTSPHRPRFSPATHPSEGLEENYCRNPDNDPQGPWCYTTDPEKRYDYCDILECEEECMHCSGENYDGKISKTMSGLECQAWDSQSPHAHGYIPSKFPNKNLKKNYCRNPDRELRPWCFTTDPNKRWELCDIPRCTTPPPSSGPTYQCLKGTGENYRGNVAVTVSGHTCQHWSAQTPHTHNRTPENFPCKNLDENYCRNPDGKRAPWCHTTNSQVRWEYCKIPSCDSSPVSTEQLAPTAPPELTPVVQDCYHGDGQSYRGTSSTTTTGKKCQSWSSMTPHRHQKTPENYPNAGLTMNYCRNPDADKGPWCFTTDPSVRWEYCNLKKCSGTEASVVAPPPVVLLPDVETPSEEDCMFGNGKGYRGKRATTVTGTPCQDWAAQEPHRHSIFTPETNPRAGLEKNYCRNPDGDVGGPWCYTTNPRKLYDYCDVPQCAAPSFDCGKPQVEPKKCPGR
T3 sequence (P00747 581-810 limits assumed): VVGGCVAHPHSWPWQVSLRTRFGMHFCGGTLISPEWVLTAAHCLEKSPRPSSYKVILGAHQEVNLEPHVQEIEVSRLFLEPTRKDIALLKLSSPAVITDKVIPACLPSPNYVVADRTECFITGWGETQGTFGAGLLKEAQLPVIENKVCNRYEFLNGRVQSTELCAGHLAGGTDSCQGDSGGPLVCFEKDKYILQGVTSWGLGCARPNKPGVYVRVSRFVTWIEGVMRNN

[5] = molecular target: T4, Cathepsin G (Homo sapiens) (UniProt P08311); test: Inhibition of cathepsin G assessed as hydrolysis of N-succinyl-Ala-Ala-Pro-Phe-p-nitroanilide at 100 uM incubated for 2 hrs measured for 20 mins by microplate reader analysis
T4 sequence (whole entry): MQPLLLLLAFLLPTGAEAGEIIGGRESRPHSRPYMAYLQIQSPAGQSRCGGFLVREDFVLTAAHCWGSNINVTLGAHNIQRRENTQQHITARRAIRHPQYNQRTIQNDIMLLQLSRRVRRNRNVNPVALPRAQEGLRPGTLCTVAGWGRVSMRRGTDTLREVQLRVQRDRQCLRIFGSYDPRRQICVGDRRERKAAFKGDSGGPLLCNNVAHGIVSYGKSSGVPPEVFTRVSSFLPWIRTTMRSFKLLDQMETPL

[6] = molecular target: Pancreatic elastase (Sus scrofa) (UniProt P08419+P00772); test: Inhibition of porcine pancreatic elastase assessed as hydrolysis of N-succinyl-Ala-Ala-Ala-p-nitroanilide at 100 uM incubated for 2 hrs measured for 20 mins by microplate reader analysis; assay type: protein assay; in short: as §1
[7] = Inhibition of trypsin assessed as hydrolysis of H-D-Pro-L-Phe-L-Arg-p-nitroanilide at 100 uM incubated for 2 hrs measured for 20 mins by microplate reader analysis; in short: as §1
[8] = molecular target: T2, Neutrophil elastase; test: Uncompetitive inhibition of human neutrophil elastase assessed as hydrolysis of N-succinyl-Ala-Ala-Pro-Val-p-nitroanilide incubated for 2 hrs measured for 20 mins by Dixon and Cornish-Bowden analysis
In short: (§2)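 Mechanism study: HNE (final 30 nM) preincubated 2 h at 25 °C with inhibitor (final 5−20 μM, 3 concentrations) in 0.1 M HEPES, 0.5 M NaCl, pH 7.25, 5.5% DMSO. Suc-Ala-Ala-Pro-Val-pNA added at two final levels, 0.0875 or 0.35 mM. Rate followed at 405 nm, 25 °C, 20 min. Duplicates; Dixon and Cornish-Bowden plots.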

[9] = Inhibition of HIV protease; parameters: species or system Human immunodeficiency virus
[10] = molecular target: T2, Neutrophil elastase; test: Inhibition of human neutrophil elastase
[11] = molecular target: T3, Plasminogen; test: Inhibition of plasmin assessed as hydrolysis of H-D-Val-L-Leu-L-Lys-p-nitroanilide incubated for 2 hrs measured for 20 mins by microplate reader analysis
In short: (§3)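 Selectivity panel run in duplicate in 0.1 M HEPES with 0.5 M NaCl, pH 7.25. p-Nitroanilide release was followed kinetically at 405 nm, with inhibitor tested up to 100 μM maximum. Plasmin came from plasminogen purified in-house; porcine pancreatic elastase was commercial. IC50 values were determined.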

[12] = Inhibition of trypsin assessed as hydrolysis of H-D-Pro-L-Phe-L-Arg-p-nitroanilide incubated for 2 hrs measured for 20 mins by microplate reader analysis; in short: as §1
[13] = Inhibition of chymotrypsin assessed as hydrolysis of N-succinyl-Ala-Ala-Pro-Phe-p-nitroanilide incubated for 2 hrs measured for 20 mins by microplate reader analysis; in short: as §1
[14] = molecular target: T1, Prothrombin; test: Inhibition of thrombin assessed as hydrolysis of H-D-Pro-L-Phe-L-Arg-p-nitroanilide incubated for 2 hrs measured for 20 mins by microplate reader analysis; in short: as §1
[15] = molecular target: T5, Cathepsin G (Homo sapiens, UniProt P08311); test: Inhibition of cathepsin G assessed as hydrolysis of N-succinyl-Ala-Ala-Pro-Phe-p-nitroanilide incubated for 2 hrs measured for 20 mins by microplate reader analysis
T5 sequence (P08311 whole entry): T4 sequence (whole entry)

[16] = molecular target: Pancreatic elastase (Sus scrofa, UniProt P08419+P00772); test: Inhibition of porcine pancreatic elastase assessed as hydrolysis of N-succinyl-Ala-Ala-Ala-p-nitroanilide incubated for 2 hrs measured for 20 mins by microplate reader analysis; assay type: protein assay; in short: as §3
[17] = molecular target: T2, Neutrophil elastase; test: Noncompetitive inhibition of human neutrophil elastase assessed as hydrolysis of N-succinyl-Ala-Ala-Pro-Val-p-nitroanilide incubated for 2 hrs measured for 20 mins by Dixon and Cornish-Bowden analysis; in short: as §2

In the case of `CCCCNC(=O)CC[Si](O)(O)[C@H](CC(C)C)NC(=O)[C@@H](NC(=O)Cc1ccccc1)[C@@H](C)CC`, the inhibition [1] is reported as “inactive”, the inhibition [2] is reported as “inactive” and the IC50 [3] is reported as 38 µM. The inhibition [4] was “inactive”, the inhibition [5] was “inactive” and the inhibition [6] was “inactive”. For the same compound, the inhibition [7] was “inactive” and the Ki [8] was 5 µM.

With `CCCCNC(=O)CC[Si](O)(O)[C@H](CC(C)C)NC(=O)[C@@H](NC(=O)c1ccc2ccccc2c1)[C@@H](C)CC` the inhibition [1] was “inactive”, the inhibition [2] was “inactive” and the IC50 [3] was 16 µM. For the same compound, the inhibition [4] was “inactive”, the inhibition [5] was “inactive” and the inhibition [6] was “inactive”. For the same compound, the inhibition [7] was “inactive” and the Ki [8] was 4 µM.

In the case of `CCCCNC(=O)CNC(=O)[C@H](CC(C)C)NC(=O)[C@@H](NC(C)=O)[C@@H](C)CC` (Ac-Ile-Leu-Gly-NHBu), the IC50 [3] is reported as greater than 200 µM.

Compound `CC[C@H](C)[C@H](NC(=O)Cc1ccc2ccccc2c1)C(=O)N[C@@H](CC(C)C)[Si](C)(O)O` has an IC50 [3] of 39 µM.

`CCCCNC(=O)CC[Si](O)(O)[C@H](CC(C)C)NC(=O)[C@@H](NC(C)=O)[C@@H](C)CC` showed an IC50 [3] greater than 200 µM.

`O=C(N[C@H]1c2ccccc2C[C@H]1O)[C@H](Cc1ccccc1)C[Si](O)(O)C[C@@H](Cc1ccccc1)C(=O)N[C@H]1c2ccccc2C[C@H]1O` showed a Ki [9] of 0.0027 µM.

Compound `CCCCNC(=O)CNC(=O)[C@H](CC(C)C)NC(=O)[C@@H](NC(=O)Cc1ccccc1)[C@@H](C)CC` (PhAc-Ile-Leu-Gly-NHBu) has an IC50 [3] of 51 µM.

Work on `CCCCNC(=O)CC[Si](O)(O)[C@H](CC(C)C)NC(=O)[C@@H](NC(=O)Cc1ccc2ccccc2c1)[C@@H](C)CC` yielded an IC50 [10] of 0.3 µM.

`Cl.NCCc1ccc(S(=O)(=O)F)cc1` [4-AMINOETHYLBENZENESULFONYL FLUORIDE HYDROCHLORIDE] gave an IC50 [11] of 240 µM, an IC50 [12] of 10 µM and an IC50 [13] of 12 µM. The IC50 [14] was 62 µM, the IC50 [15] was 250 µM and the IC50 [16] was 160 µM.

In the case of `CCCCNC(=O)CNC(=O)[C@H](CC(C)C)NC(=O)[C@@H](NC(=O)Cc1ccc2ccccc2c1)[C@@H](C)CC`, the IC50 [11] is reported as 99 µM, the IC50 [12] is reported as 89 µM and the IC50 [3] is reported as 14 µM. For the same compound, the inhibition [5] was “inactive”, the IC50 [13] was 150 µM and the IC50 [14] was 100 µM. For the same compound, the Ki [17] was 18 µM and the IC50 [16] was 55 µM.

In the case of `CCCCNC(=O)CC[Si](c1ccccc1)(c1ccccc1)[C@H](CC(C)C)NC(=O)[C@@H](NC(=O)Cc1ccc2ccccc2c1)[C@@H](C)CC`, the IC50 [12] is reported as 58 µM, the IC50 [3] is reported as 14 µM and the inhibition [4] is reported as “inactive”. The IC50 [13] was 110 µM, the IC50 [14] was 92 µM and the inhibition [6] was “inactive”. The Ki [17] was 13 µM.

In the case of `CCCCNC(=O)CNC(=O)[C@H](CC(C)C)NC(=O)[C@@H](NC(=O)C(F)(F)F)[C@@H](C)CC` (Tfa-Ile-Leu-Gly-NHBu), the IC50 [3] is reported as greater than 200 µM.

`CCCCNC(=O)CC[Si](O)(O)[C@H](CC(C)C)NC(=O)[C@@H](NC(=O)C(F)(F)F)[C@@H](C)CC` gave an IC50 [3] of 46 µM.

In the case of `CCCCNC(=O)CC[Si](O)(O)[C@@H](CC(C)C)NC(=O)[C@@H](NC(=O)Cc1ccc2ccccc2c1)[C@@H](C)CC`, the inhibition [1] is reported as “inactive”, the inhibition [2] is reported as “inactive” and the IC50 [3] is reported as 18 µM. The inhibition [4] was “inactive”, the inhibition [5] was “inactive” and the inhibition [6] was “inactive”. For the same compound, the inhibition [7] was “inactive”, the Ki [8] was 3.5 µM and the IC50 [10] was 0.3 µM.
